Assays:
Culex pipiens pallens [1] = test: Larvicidal activity against Culex pipiens pallens (mosquito) at 2 mg/kg; assay type: functional
Tetranychus cinnabarinus [2] = test: Acaricidal activity against Tetranychus cinnabarinus (carmine spider mite) larvae at 600 mg/kg by leaf dip method; assay type: functional
Tetranychus cinnabarinus [3] = test: Acaricidal activity against Tetranychus cinnabarinus (carmine spider mite) adults at 200 mg/kg by leaf dip method; assay type: functional
Culex pipiens pallens [4] = test: Larvicidal activity against Culex pipiens pallens (mosquito) at 5 mg/kg; assay type: functional
Helicoverpa armigera [5] = test: Stomach toxicity against third-instars Helicoverpa armigera assessed as larvicidal activity at 11 mg/kg at 25 +/- 1 degC after 3 days; assay type: functional
Procedure, shortened: (§1)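 Diet-incorporation assay on third-instar larvae. Samples dissolved in acetone to the desired final concentrations; 3 mL of test solution mixed evenly into about 27 g of prepared feed, then dispensed into 24-well plates. Run in triplicate at 25 ± 1 °C. Dead/alive scoring 3 days after treatment; mortality corrected by Abbott's formula on a 0–100 scale.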

Helicoverpa armigera [6] = test: Stomach toxicity against third-instars Helicoverpa armigera assessed as larvicidal activity at 22 mg/kg at 25 +/- 1 degC after 3 days; assay type: functional; procedure, shortened: as §1
Tetranychus cinnabarinus [7] = test: Acaricidal activity against Tetranychus cinnabarinus (carmine spider mite) eggs at 600 mg/kg by leaf dip method; assay type: functional, Egg
Tetranychus cinnabarinus [8] = test: Acaricidal activity against Tetranychus cinnabarinus (carmine spider mite) adults at 600 mg/kg by leaf dip method; assay type: functional
Plutella xylostella [9] = test: Stomach toxicity against Plutella xylostella (diamondback moth) assessed as larvicidal activity at 200 mg/kg by leaf dip method; assay type: functional
Helicoverpa armigera [10] = test: Stomach toxicity against third-instars Helicoverpa armigera assessed as larvicidal activity at 110 mg/kg at 25 +/- 1 degC after 3 days; assay type: functional; procedure, shortened: as §1
Aphis craccivora [11] = test: Larvicidal activity against Aphis craccivora (cowpea aphid) at 200 mg/kg by leaf dip method; assay type: functional
Helicoverpa armigera [12] = test: Stomach toxicity against third-instars Helicoverpa armigera assessed as larvicidal activity at 55 mg/kg at 25 +/- 1 degC after 3 days; assay type: functional; procedure, shortened: as §1
Plutella xylostella [13] = test: Stomach toxicity against Plutella xylostella (diamondback moth) assessed as larvicidal activity at 600 mg/kg by leaf dip method; assay type: functional
Aphis craccivora [14] = test: Larvicidal activity against Aphis craccivora (cowpea aphid) at 600 mg/kg by leaf dip method; assay type: functional
Tetranychus cinnabarinus [15] = test: Acaricidal activity against Tetranychus cinnabarinus (carmine spider mite) eggs at 200 mg/kg by leaf dip method; assay type: functional, Egg
Tetranychus cinnabarinus [16] = test: Acaricidal activity against Tetranychus cinnabarinus (carmine spider mite) larvae at 200 mg/kg by leaf dip method; assay type: functional
Helicoverpa armigera [17] = test: Stomach toxicity against third-instars Helicoverpa armigera assessed as larvicidal activity at 5.5 mg/kg at 25 +/- 1 degC after 3 days; assay type: functional; procedure, shortened: as §1
Culex pipiens pallens [18] = test: Larvicidal activity against Culex pipiens pallens (mosquito) at 1 mg/kg; assay type: functional

SMILES	Activity (Culex pipiens pallens [1]) [%]	Activity (Tetranychus cinnabarinus [2]) [%]	Activity (Tetranychus cinnabarinus [3]) [%]	Activity (Culex pipiens pallens [4]) [%]	Activity (Helicoverpa armigera [5]) [%]	Activity (Helicoverpa armigera [6]) [%]	Activity (Tetranychus cinnabarinus [7]) [%]	Activity (Tetranychus cinnabarinus [8]) [%]	Activity (Plutella xylostella [9]) [%]	Activity (Helicoverpa armigera [10]) [%]	Activity (Aphis craccivora [11]) [%]	Activity (Helicoverpa armigera [12]) [%]	Activity (Plutella xylostella [13]) [%]	Activity (Aphis craccivora [14]) [%]	Activity (Tetranychus cinnabarinus [15]) [%]	Activity (Tetranychus cinnabarinus [16]) [%]	Activity (Helicoverpa armigera [17]) [%]	Activity (Culex pipiens pallens [18]) [%]
CCc1nn(C)c(C(=O)NC(CO)c2ccc(C(C)(C)C)cc2)c1Cl (stereo not drawn)	0	25	0	20	0	40	40	10	40	100	80	100	80	100	0			
CCc1cc(C2=NC(c3ccc(Cl)cc3)CO2)n(C)n1 (stereo not drawn)	0	40	0	10	40	70	100	20	15	100	90	100	60	100	80	20	0	
CCc1cc(C2=NC(c3ccc(Oc4ccccc4)cc3)CO2)n(C)n1 (stereo not drawn)	0	70	10	30	0	40	90	40	45	100	20	100	70	50	50	50		
CCCCCOc1ccc(C(CO)NC(=O)c2c(Cl)c(CC)nn2C)cc1 (stereo not drawn)	0	20	0	20	0	30	30	15	30	100	95	100	90	100	20	0		
CCc1cc(C(=O)NC(CO)c2ccc(Cl)cc2)n(C)n1 (stereo not drawn)	0	25	0	20	0	50	0	25	60	100	75	100	100	98		0		
CCCCCOc1ccc(C2COC(c3cc(CC)nn3C)=N2)cc1 (stereo not drawn)	0	30	0	30	0	30	50	20	0	100	20	100	30	75	40	0		
CCc1cc(C(=O)NC(CO)c2ccc(Oc3ccccc3)cc2)n(C)n1 (stereo not drawn)	0	0	0	30	0	30	20	30	45	100	70	100	90	95	0			
CCCCCOc1ccc(C(CO)NC(=O)c2cc(CC)nn2C)cc1 (stereo not drawn)	0	20	0	20	20	60	20	45	30	100	85	100	45	100	0	0	0	
CCc1cc(C(=O)NC(CCl)c2ccc(Cl)cc2)n(C)n1 (stereo not drawn)	0	20		10	0	20	30	0	0	100	0	100	30	30	0	0		
CCc1nn(C)c(C(=O)NC(CO)c2ccc(Cl)cc2)c1Cl (stereo not drawn)	0	25		30	0	40	10	0	0	100	95	100	30	100	0	0		
CCc1cc(C(=O)NC(CO)c2ccc(C(C)(C)C)cc2)n(C)n1 (stereo not drawn)	0	0		10	10	60	50	0	60	100	50	100	70	70	40		0	
CCCCCOc1ccc(C(CCl)NC(=O)c2cc(CC)nn2C)cc1 (stereo not drawn)	60	70		100	0	40	70	0	0	100	80	100	15	100	50	40		0
